Results from ChEMBL document CHEMBL5316289, “Structure-Based Rational Design of Small α-Helical Peptides with Broad-Spectrum Activity against Multidrug-Resistant Pathogens” (J Med Chem, 2023).
“And” between values parts separate entries of the source, which are not always exact repeats. Equal entries are not always repeated. The source made the active and inactive calls. The rule behind the calls is not given here. Where a SMILES comes first, the peptide text is derived from it. Bridges are numbered along the chain shown (N, C = ends). [ ]: non-standard residue; d: D form. The star is where a group is joined. X1 = CC[C@H](C)CCCCC(=O)*; dDab = NCC[C@@H](N)C(=O)O; Dab = NCC[C@H](N)C(=O)O

Assays:
[1] = test system: Staphylococcus aureus; experiment: Antibacterial activity against methicillin resistant Staphylococcus aureus ATCC BAA 1556 assessed as fold increase in MIC incubated for 24 hrs in presence of Na+ ions by CLSI based broth microdilution method; format: functional
Procedure, shortened: (§1)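 CLSI broth microdilution. Overnight cultures diluted in cation-adjusted Mueller Hinton broth to 10^6 CFU/mL, mixed 1:1 with 2-fold serial peptide dilutions, 24 h at 37 °C. […] MIC is the lowest concentration inhibiting growth. Three independent assays in triplicate.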

[2] = test system: Escherichia coli; experiment: Antibacterial activity against Escherichia coli ATCC 25922 assessed as fold increase in MIC incubated for 24 hrs in presence of Na+ ions by CLSI based broth microdilution method; format: functional
Procedure, shortened: (§2)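 E. coli MICs by CLSI broth microdilution in cation-adjusted Mueller Hinton broth. […] Inoculum was 10^6 CFU/mL with 2-fold serial peptide dilutions, incubated 24 h at 37 °C. MIC is the lowest concentration inhibiting growth. Three independent assays, each in triplicate.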

[3] = test system: Staphylococcus aureus; experiment: Antibacterial activity against methicillin resistant Staphylococcus aureus ATCC BAA 1556 assessed as fold increase in MIC incubated for 24 hrs in presence of K+ ions by CLSI based broth microdilution method; format: functional; procedure, shortened: as §1
[4] = test system: Staphylococcus aureus; experiment: Antibacterial activity against methicillin resistant Staphylococcus aureus ATCC BAA 1556 assessed as fold increase in MIC incubated for 24 hrs in presence of NH4+ ions by CLSI based broth microdilution method; format: functional; procedure, shortened: as §1
[5] = test system: Staphylococcus aureus; experiment: Antibacterial activity against methicillin resistant Staphylococcus aureus ATCC BAA 1556 assessed as fold increase in MIC incubated for 24 hrs in presence of Ca2+ ions by CLSI based broth microdilution method; format: functional; procedure, shortened: as §1
[6] = test system: Staphylococcus aureus; experiment: Antibacterial activity against methicillin resistant Staphylococcus aureus ATCC BAA 1556 assessed as fold increase in MIC incubated for 24 hrs in presence of Mg2+ ions by CLSI based broth microdilution method; format: functional; procedure, shortened: as §1
[7] = test system: Escherichia coli; experiment: Antibacterial activity against Escherichia coli ATCC 25922 assessed as fold increase in MIC incubated for 24 hrs in presence of K+ ions by CLSI based broth microdilution method; format: functional; procedure, shortened: as §2
[8] = test system: Escherichia coli; experiment: Antibacterial activity against Escherichia coli ATCC 25922 assessed as fold increase in MIC incubated for 24 hrs in presence of NH4+ ions by CLSI based broth microdilution method; format: functional; procedure, shortened: as §2
[9] = test system: Escherichia coli; experiment: Antibacterial activity against Escherichia coli ATCC 25922 assessed as fold increase in MIC incubated for 24 hrs in presence of Ca2+ ions by CLSI based broth microdilution method; format: functional; procedure, shortened: as §2
[10] = test system: Escherichia coli; experiment: Antibacterial activity against Escherichia coli ATCC 25922 assessed as fold increase in MIC incubated for 24 hrs in presence of Mg2+ ions by CLSI based broth microdilution method; format: functional; procedure, shortened: as §2
[11] = test system: Staphylococcus aureus; experiment: Bactericidal activity against methicillin resistant Staphylococcus aureus ATCC BAA 1556 assessed as inhibition of bacterial growth at 4 times of MIC incubated for 3 hrs by Time kill assay; format: functional
Procedure, shortened: (§3)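 Aliquots taken every 30 min for 4 h and plated on agar for viable colony counts. Two independent experiments in triplicate.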

[12] = test system: Lipid bilayer; experiment: Induction of membrane disruption in mammalian membrane mimic DOPC/cholesterol (10:1) large unilamellar vesicles assessed as induction of dye leakage at 50 ug/ml measured after 100 mins by calcein dye based analysis; format: cell membranes; details: dose 50.0 µg/ml
Procedure, shortened: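 LUVs loaded with calcein: DOPC/DOPG 7:3 w/w (bacterial mimic) or DOPC/cholesterol 10:1 w/w (mammalian mimic). Mixed 1:1 by volume with peptide at 5, 10, 20, 30 or 50 μg/mL. Fluorescence (ex 490/em 520 nm) read every 10 min for 100 min. Leakage expressed relative to 10% Triton X-100 lysis (100%), after subtracting liposome background. Triplicate.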

[13] = test system: Cell membrane; experiment: Disruption of cell membrane in methicillin resistant Staphylococcus aureus ATCC BAA 1556 assessed as increase in PI fluorescence intensity at MIC measured after 1 hrs by PI staining based flow cytometric analysis; format: subcellular
Procedure, shortened: (§4)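 Mid-log cells grown in Mueller Hinton broth, washed in 10 mM Tris pH 7.4, 10^7 CFU/mL, treated at MIC and 4× MIC for 1 h. Pelleted, washed, PI-stained for 15 min at 37 °C in the dark, then counted by flow cytometry for % PI-positive cells. PBS-treated cells as negative control, 10% Triton X-100 as positive control. Run in triplicate; two-tailed unpaired t-test.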

[14] = test system: Cell membrane; experiment: Disruption of cell membrane in methicillin resistant Staphylococcus aureus ATCC BAA 1556 assessed as increase in PI fluorescence intensity at 4 times of MIC measured after 1 hrs by PI staining based flow cytometric analysis; procedure, shortened: as §4
[15] = test system: Cell membrane; experiment: Disruption of cell membrane in Escherichia coli ATCC BAA-2452 assessed as increase in PI fluorescence intensity at 4 times of MIC measured after 1 hrs by PI staining based flow cytometric analysis; format: subcellular
Procedure, shortened: (§5)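 Mid-log E. coli ATCC BAA-2452 grown in Mueller Hinton broth, washed thrice and resuspended at 10^7 CFU/mL in 10 mM Tris pH 7.4. […] Controls: PBS (negative) and 10% Triton X-100 (positive). Triplicate; two-tailed unpaired t-test.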

[16] = test system: Cell membrane; experiment: Disruption of cell membrane in Escherichia coli ATCC BAA-2452 assessed as increase in PI fluorescence intensity at MIC measured after 1 hrs by PI staining based flow cytometric analysis; format: subcellular; procedure, shortened: as §5
[17] = test system: Klebsiella pneumoniae; experiment: Antibacterial activity against Klebsiella pneumoniae ATCC BAA 1705 assessed as inhibition of bacterial growth incubated for 24 hrs by CLSI based broth microdilution method; format: functional; details: read-out: MIC
[18] = test system: Escherichia coli; experiment: Bactericidal activity against […] Escherichia coli ATCC BAA 2452 assessed as inhibition of bacterial growth at 4 times of MIC incubated for 2.5 hrs by Time kill assay; format: functional; procedure, shortened: as §3
[19] = test system: Escherichia coli; experiment: Antibacterial activity against Escherichia coli ATCC 25922 assessed as inhibition of bacterial growth incubated for 24 hrs by CLSI based broth microdilution method; format: functional
[20] = test system: Pseudomonas aeruginosa; experiment: Antibacterial activity against Pseudomonas aeruginosa […] assessed as inhibition of bacterial growth incubated for 24 hrs by CLSI based broth microdilution method; format: functional
[21] = test system: Erythrocyte; experiment: Hemolytic activity in human RBC incubated for 2 hrs by spectrophotometrical analysis; format: toxicity, cell-based
Procedure, shortened: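 Human erythrocytes (4% suspension in PBS) mixed 1:1 with 2-fold serial peptide dilutions, 2 h at 37 °C without agitation. After centrifugation, supernatant hemoglobin read at 567 nm. 0% hemolysis set by PBS, 100% by 1% Triton X-100. HC50 is the concentration giving 50% hemolysis.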

[22] = test system: Staphylococcus aureus; experiment: Antibacterial activity against methicillin resistant Staphylococcus aureus ATCC BAA 1556 assessed as inhibition of bacterial growth incubated for 24 hrs by CLSI based broth microdilution method; format: functional
[23] = test system: Staphylococcus aureus; experiment: Antibacterial activity against Staphylococcus aureus ATCC 29213 assessed as inhibition of bacterial growth incubated for 24 hrs by CLSI based broth microdilution method; format: functional

In the case of H-KWIKKWIKWWKK-NH2, the “fold change (FC)” value [1] is reported as 2, the “fold change (FC)” value [2] is reported as 2 and the “fold change (FC)” value [3] is reported as 2. For the same compound, the “fold change (FC)” value [4] was 2, the “fold change (FC)” value [5] was 2 and the “fold change (FC)” value [6] was 2. The “fold change (FC)” value [7] was 2, the “fold change (FC)” value [8] was 2 and the “fold change (FC)” value [9] was 2. The “fold change (FC)” value [10] was 2.

`CCCCCCCCCC(=O)N[C@@H](Cc1c[nH]c2ccccc12)C(=O)N[C@H](CC(N)=O)C(=O)N[C@@H](CC(=O)O)C(=O)N[C@@H]1C(=O)NCC(=O)N[C@@H](CCCN)C(=O)N[C@@H](CC(=O)O)C(=O)N[C@H](C)C(=O)N[C@@H](CC(=O)O)C(=O)NCC(=O)N[C@H](CO)C(=O)N[C@@H]([C@H](C)CC(=O)O)C(=O)N[C@@H](CC(=O)c2ccccc2N)C(=O)O[C@@H]1C` was tested, and the “inhibition (INH)” value [11] was 100%, the Activity [12] was 7% and the Activity [13] was “inactive”. For the same compound, the Activity [14] was “inactive”, the Activity [15] was “inactive” and the Activity [16] was “inactive”.

`CC[C@H](C)CCCCC(=O)N[C@@H](CCN)C(=O)N[C@H](C(=O)N[C@@H](CCN)C(=O)N[C@H]1CCNC(=O)[C@H]([C@@H](C)O)NC(=O)[C@H](CCN)NC(=O)[C@H](CCN)NC(=O)[C@H](CC(C)C)NC(=O)[C@@H](Cc2ccccc2)NC(=O)[C@@H](CCN)NC1=O)[C@@H](C)O` (X1-[Dab]T[Dab][Dab][dDab][dF]L[Dab][Dab]T; lactam 4-C) was tested, and the Activity [13] was “inactive”, the Activity [14] was “inactive” and the Activity [15] was “inactive”. For the same compound, the Activity [16] was “inactive”.

In the case of H-RWIRRWIRWWRR-NH2, the MIC [17] is reported as 12.5 µg/mL, the “fold change (FC)” value [1] is reported as 2 and the “fold change (FC)” value [2] is reported as 2. The “fold change (FC)” value [3] was 2, the “fold change (FC)” value [4] was 2 and the “fold change (FC)” value [5] was 2. For the same compound, the “fold change (FC)” value [6] was 2, the “fold change (FC)” value [7] was 2 and the “fold change (FC)” value [8] was 2. For the same compound, the “fold change (FC)” value [9] was 2 and the “fold change (FC)” value [10] was 2.

For `CC[C@H](C)CCCCC(=O)N[C@@H](CCN)C(=O)N[C@H](C(=O)N[C@@H](CCN)C(=O)N[C@H]1CCNC(=O)[C@H]([C@@H](C)O)NC(=O)[C@H](CCN)NC(=O)[C@H](CCN)NC(=O)[C@H](CC(C)C)NC(=O)[C@@H](Cc2ccccc2)NC(=O)[C@H](CCN)NC1=O)[C@@H](C)O` (X1-[Dab]T[Dab][Dab][Dab][dF]L[Dab][Dab]T; lactam 4-C), the “inhibition (INH)” value [18] was 100%.

In the case of Ac-RWARRWARWWRR-NH2, the MIC [19] is reported as 100 µg/mL, the MIC [20] is reported as 100 µg/mL and the MIC [17] is reported as greater than 100 µg/mL. The HC50 [21] was 110 ug ml-1 and 58.4 µM.

H-RAWRRWWARA-NH2 was tested, and the MIC [22] was > 100 µg/mL and > 70.7 µM, the MIC [23] was > 100 µg/mL and > 70.7 µM and the MIC [19] was > 100 µg/mL and > 70.7 µM. The MIC [20] was greater than 100 µg/mL and the MIC [17] was greater than 100 µg/mL.
